HKDC1 inhibitor = HKDC1 hexokinase inhibitors, primary screen, biochemical, fluorescence, uHTS. hit rate 0.16% among 340,000. inhibition, % at 20 µM. Q2TB90. AID 493160, 2011. recombinant HKDC1, G6PDH/diaphorase resazurin coupled fluorescence;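 active = inhibition above about 35% when tested at 20 µM, limit read from the data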
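Incubation: 90 min at room temperature in dark / Material: recombinant HKDC1 (HK5) hexokinase enzyme, produced in-house / Quantity: enzyme 5 µg/mL final / Compound: one dose of 20 µM, 1% DMSO / Reagent: glucose and ATP substrates / Buffer or medium: Tris pH 8.0 buffer with MgCl2, Tween-20, BSA, BME / Technique: resorufin fluorescence at 613 nm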
PHOSPHO1 block = PubChem AID 1565. Phosphoethanolamine/phosphocholine phosphatase (Homo sapiens), Q8TCT1. recombinant PHOSPHO1, absorbance phosphatase assay. inhibition, % at 13.3 µM. hit rate 1.1% among 290,000; in the data active = inhibition above about 60%
Target sequence (Q8TCT1 whole entry, looked up): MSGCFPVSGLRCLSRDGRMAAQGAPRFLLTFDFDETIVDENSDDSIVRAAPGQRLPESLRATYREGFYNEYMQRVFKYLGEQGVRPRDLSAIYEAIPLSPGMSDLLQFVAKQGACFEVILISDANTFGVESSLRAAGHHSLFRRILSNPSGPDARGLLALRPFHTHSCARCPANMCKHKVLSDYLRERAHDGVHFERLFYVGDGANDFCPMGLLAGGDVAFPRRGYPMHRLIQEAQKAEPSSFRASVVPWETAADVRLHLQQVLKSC
PfGluPho inh = PfG6PD enzyme inhibitors, primary screen, biochemical, fluorescence intensity, uHTS; glucose-6-phosphate dehydrogenase-6-phosphogluconolactonase (Plasmodium falciparum 3D7); inhibition, % at 20 µM; hit rate 0.78% among 350,000; PfGluPho enzyme, NADPH resazurin-diaphorase fluorescence; AID 504690, 2011;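 active = inhibition reaching at least a set limit at 20 µM in the primary screen, cut at about 59% in these data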
TbHK1 inh = Trypanosoma brucei hexokinase 1 inhibitors, primary screen, biochemical, G6PDH-coupled NADH absorbance, MLSCN library; AID 1430, 2008; inhibition, % at 10 µM; hit rate 0.11% among 220,000; recombinant TbHK1, G6PDH-coupled NADH A340; hexokinase 1 [Trypanosoma brucei];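 active = inhibition of 50% or more in the single-dose primary screen; inactive = inhibition below 50%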
EP2 modulator = EP2 receptor modulators, cAMP readout, primary screen, cell-based, HTRF cAMP, PGE2 stimulation | EP2-expressing cells, cAMP HTRF FRET, PGE2 co-stimulation | hit rate 0.83% among 260,000 | induction, % at 25 µM | Prostaglandin E2 receptor EP2 subtype (Homo sapiens), P43116;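 active = compounds whose cAMP rise, as percent of the full-agonist control response, exceeds 60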;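 also: rat C6 glioma line stably carrying human EP2 under a CMV promoter; the protocol text gives 20 µM as final concentration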
Target sequence (P43116 whole entry, looked up): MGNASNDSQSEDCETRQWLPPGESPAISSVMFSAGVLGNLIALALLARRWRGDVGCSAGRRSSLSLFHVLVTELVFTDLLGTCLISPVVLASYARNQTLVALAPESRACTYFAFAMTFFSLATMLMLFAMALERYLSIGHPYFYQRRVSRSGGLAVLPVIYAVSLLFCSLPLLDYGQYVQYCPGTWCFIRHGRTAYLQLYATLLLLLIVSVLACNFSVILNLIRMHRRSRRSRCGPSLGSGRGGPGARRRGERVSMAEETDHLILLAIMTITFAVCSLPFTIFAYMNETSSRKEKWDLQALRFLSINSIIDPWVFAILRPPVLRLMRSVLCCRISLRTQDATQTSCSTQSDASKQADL
PGE2 EP2 inh = human EP2 receptor antagonists, primary screen, TR-FRET cAMP, C6 glioma cells. hit rate 0.52% among 260,000. AID 1422, 2008. inhibition, % at 25 µM. C6 glioma cells expressing human EP2; cells stimulated with saturating PGE2. Prostaglandin E2 receptor EP2 subtype (Homo sapiens), P43116;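 active = percent inhibition above 40 after rounding to a whole number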;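 also: rat C6 glioma host cells with rolipram phosphodiesterase inhibitor present; the protocol text gives 20 µM as final concentration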
Numbers stand for hits; n = inactive; x = not tested or not shown. Sampled rows, rich in hits. Any-hit rate of the full collection: about 2.5%.

SMILES | HKDC1 inhibitor | PHOSPHO1 block | PfGluPho inh | TbHK1 inh | EP2 modulator | PGE2 EP2 inh
CCN1C(=O)/C(=c2/s/c(=C3\SC(C)=C(C)N3CC)c(=O)n2CC)N(C)C1=S | x | x | x | x | n | n
CCOC(=O)c1sc2ncn(Cc3ccccc3)c(=O)c2c1C | x | x | x | x | n | n
O=C(O[C@@H]1OC2COC(=O)c3cc(O)c(O)c(O)c3-c3c(cc(O)c(O)c3O)C(=O)O[C@@H]([C@H]1O)[C@@H]2O)c1cc(O)c(O)c(O)c1 | n | n | 111 | n | n | n
COc1ccc(C2C(C(C)=O)=C(C)N=c3s/c(=C\c4cc(C)n(C)c4C)c(=O)n32)c(OC)c1 (stereo not drawn) | n | 71 | n | n | n | n
CC(=O)/C(=N/Nc1cccc(C)c1)N1CCOCC1 | n | 92 | n | n | n | x
COc1ccc(-n2c(SCC(=O)NCC3CCCO3)nc3ccccc32)cc1 (stereo not drawn) | n | 78 | n | n | n | n
N#Cc1c(-c2ccncc2)c2c([nH]c1=S)CCCC2 | n | 76.8 | n | n | n | n
COc1ccccc1N/N=C/c1c(CO)cnc(C)c1O | n | n | n | n | n | x
O=C(CN1CCC(C(=O)c2ccccc2)CC1)Nc1ccccc1Br | x | x | x | x | n | n
Cc1ccc(S(=O)(=O)c2ccc(C)cc2)cc1 | n | n | n | n | n | n
O=C(C(c1ccccc1)C1CCCC1)N1CCC(n2cnc3cccnc32)CC1 (stereo not drawn) | x | x | x | x | n | n
COCCn1nnnc1C(c1ccc(Cl)cc1)N1CCSCC1 (stereo not drawn) | n | 74 | n | n | n | n
Cc1ccc2nc(NC(=O)c3c(O)c4c([nH]c3=O)CCCC4)sc2c1 | x | x | x | x | n | n
Cc1ccc(NC(=O)Nc2ccc3c(c2)N(C)C(=O)CS3)cc1C | n | n | n | n | n | n
O=C(Nc1nnc(SCC(=O)N2CCCCC2)s1)c1cccs1 | n | 74 | n | n | n | n
COc1ccc(-n2c(-c3ccc(Br)cc3)c[n+]3c2CCCCC3)cc1 | n | 68.1 | n | n | n | n
COc1ccc2c(c1)-c1ccccc1S(=O)(=O)N(C)C2 | n | x | n | x | x | x
O=C(NC(=S)Nc1ccc(Cc2ccncc2)cc1)c1ccccc1F | n | 63 | n | n | n | n
Cn1cnc([N+](=O)[O-])c1Sc1nc(N)nc2c1ncn2[C@@H]1C[C@H](O)[C@@H](CO)O1 | x | x | x | x | n | 48.1
COc1ccc2cc(C#N)c(SCC(=O)NC3CCCCC3C)nc2c1 (stereo not drawn) | x | x | x | x | 76.9 | n
COc1ccc(S(=O)(=O)N(C(=O)C(C)C)c2ccc3oc(=O)sc3c2)cc1 | n | 97 | n | n | n | n
O=C(Nc1cccnc1)c1ccc2c(=O)n3c4ccccc4nc3c3cccc1c23 | x | x | x | x | n | n
COCCCn1c(=S)[nH]c2sc3c(c2c1=O)CCCS3 | n | n | n | n | n | 45
CSC1=NC2C(N1)N(C)C(=O)N2C (stereo not drawn) | n | 78.3 | n | n | n | n
COc1ccc2[nH]c(=O)c(CN(C(=S)Nc3ccc(F)cc3)C3CCCC3)cc2c1 | x | x | x | x | n | n
SMILES | HKDC1 inhibitor | PHOSPHO1 block | PfGluPho inh | TbHK1 inh | EP2 modulator | PGE2 EP2 inh
CC(C)NC(=O)CSc1nc2ccccc2n1-c1ccccc1 | n | n | n | n | n | n
Cc1ccc(-c2nc(NC(=O)c3nn(C)cc3[N+](=O)[O-])sc2C)cc1 | n | n | n | n | n | n
Cc1oc(-c2ccccc2Cl)cc1-c1nn2c(-c3ccco3)nnc2s1 | x | 72 | x | x | x | x
CCn1c(SCC(=O)NCc2ccccc2)nnc1C1CC1 | x | x | x | x | n | n
Cn1c(N)c(C#N)c2c(c1=S)CSC(C)(C)C2 | n | 91 | n | n | n | n
CC1(C)Cc2c(sc3c2c2ncnn2c2nnc(SCC(=O)NCc4ccco4)n32)CO1 | n | n | n | n | n | n
CSc1ccccc1C(=O)NC1CCCC1 | n | 70 | n | n | n | n
O=C(CCCCn1c(=O)[nH]c2ccccc2c1=O)NC1CCN(Cc2ccccc2)CC1 | n | 63.0 | n | n | n | n
CCN1CCC(O)(C#Cc2ccccc2)CC1 | n | x | n | x | x | x
COc1cc(OC)cc(C(=O)Nc2cccc(-c3nn4c(C)nnc4s3)c2)c1 | x | x | x | x | n | n
CC(C)(C)CC(=O)NCc1cccs1 | n | 60 | n | n | n | n
Cc1ccc2cc3c(nc2c1C)OC(C)C(=O)N(Cc1cccnc1)C3 (stereo not drawn) | x | x | x | x | n | x
CCCCN1C(=O)C(O)(CC(=O)c2c(C)coc2C)c2ccccc21 (stereo not drawn) | n | n | n | n | n | n
CCN(CC)c1ccc(NC(=O)CSc2nnc3c(n2)[nH]c2ccc(F)cc23)c(C)c1 | x | x | x | x | n | n
Cc1cc(C(=O)NNC(=S)NC(=O)/C=C/c2ccccc2Cl)n[nH]1 | n | 94 | n | n | n | n
COc1cc2cc(CN(CCO)C(=S)Nc3cccc(Cl)c3)c(=O)[nH]c2cc1OC | x | x | x | x | n | n
S=C(NCCCN1CCOCC1)NCCCN1CCOCC1 | n | n | n | n | n | n
CC1CCCN(C(=O)CSc2ncnc3sc4c(c23)CCCC4)C1 (stereo not drawn) | x | x | x | x | n | n
CCn1c(O)c(C=Nc2cccc(C)c2)sc1=S | x | x | x | x | n | n
COc1ccccc1CN(Cc1cnc(N(C)C)nc1)CC1CCCO1 (stereo not drawn) | x | x | x | x | n | n
Cc1cc(C(=O)CSc2nnc(Nc3ccccc3)s2)c(C)n1CC1CCCO1 (stereo not drawn) | n | 90 | n | n | n | n
CC(=O)Nc1ccc(S(=O)(=O)N2CCC(c3[nH]ncc3-c3ccncc3)CC2)cc1 | x | x | x | x | n | x
Cc1cc2ncn(/N=C/c3ccc([N+](=O)[O-])o3)c2cc1C | n | 69 | n | n | n | n
CSc1nc2ccccc2n1Cc1c(Cl)cccc1Cl | n | n | n | n | 64.6 | n
Cc1ccc(C(=O)N(CC(=O)Nc2ccc(Cl)c(Cl)c2)Cc2ccco2)cc1 | n | n | n | n | n | n
Cc1cc(C)n2nc(CC(=O)N3CCC(C(=O)c4nc5ccccc5s4)CC3)nc2n1 | x | x | x | x | n | x
Cc1ccc(N2CC(O)(c3cccs3)[N+]3=C2CCCC3)cc1 (stereo not drawn) | n | 61 | n | n | n | n

Source: PubChem (several laboratories)
